Peptide text beside a SMILES is read from it. * marks the point of attachment. Boc = CC(C)(C)OC(=O)*; Acm = CC(=O)NC*
T1: Vitamin K-dependent gamma-carboxylase (Rattus norvegicus) (UniProt O88496)
T1 sequence (whole entry): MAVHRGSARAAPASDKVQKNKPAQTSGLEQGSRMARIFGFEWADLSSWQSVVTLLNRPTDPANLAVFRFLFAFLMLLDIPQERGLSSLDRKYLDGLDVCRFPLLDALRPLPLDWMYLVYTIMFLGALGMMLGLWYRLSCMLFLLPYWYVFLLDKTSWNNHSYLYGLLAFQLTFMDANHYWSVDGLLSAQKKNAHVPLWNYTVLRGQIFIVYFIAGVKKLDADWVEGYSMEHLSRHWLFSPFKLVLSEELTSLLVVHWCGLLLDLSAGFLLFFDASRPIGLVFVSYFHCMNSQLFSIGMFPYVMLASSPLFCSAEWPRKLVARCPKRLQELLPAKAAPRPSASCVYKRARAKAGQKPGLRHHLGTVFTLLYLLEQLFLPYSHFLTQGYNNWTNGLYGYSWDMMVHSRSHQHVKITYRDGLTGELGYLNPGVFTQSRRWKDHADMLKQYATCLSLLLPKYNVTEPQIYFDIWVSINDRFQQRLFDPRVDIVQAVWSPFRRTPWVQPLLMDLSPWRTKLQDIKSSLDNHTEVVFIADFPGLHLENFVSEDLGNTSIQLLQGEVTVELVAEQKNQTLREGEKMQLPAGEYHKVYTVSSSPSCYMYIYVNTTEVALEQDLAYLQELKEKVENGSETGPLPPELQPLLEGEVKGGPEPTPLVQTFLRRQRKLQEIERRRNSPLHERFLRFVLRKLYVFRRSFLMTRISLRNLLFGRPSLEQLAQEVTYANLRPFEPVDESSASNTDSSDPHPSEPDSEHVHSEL

B1: Vitamin K-dependent gamma-carboxylase (Rattus norvegicus), O88496 (protein)
chain: MAVHRGSARAAPASDKVQKNKPAQTSGLEQGSRMARIFGFEWADLSSWQSVVTLLNRPTDPANLAVFRFLFAFLMLLDIPQERGLSSLDRKYLDGLDVCRFPLLDALRPLPLDWMYLVYTIMFLGALGMMLGLWYRLSCMLFLLPYWYVFLLDKTSWNNHSYLYGLLAFQLTFMDANHYWSVDGLLSAQKKNAHVPLWNYTVLRGQIFIVYFIAGVKKLDADWVEGYSMEHLSRHWLFSPFKLVLSEELTSLLVVHWCGLLLDLSAGFLLFFDASRPIGLVFVSYFHCMNSQLFSIGMFPYVMLASSPLFCSAEWPRKLVARCPKRLQELLPAKAAPRPSASCVYKRARAKAGQKPGLRHHLGTVFTLLYLLEQLFLPYSHFLTQGYNNWTNGLYGYSWDMMVHSRSHQHVKITYRDGLTGELGYLNPGVFTQSRRWKDHADMLKQYATCLSLLLPKYNVTEPQIYFDIWVSINDRFQQRLFDPRVDIVQAVWSPFRRTPWVQPLLMDLSPWRTKLQDIKSSLDNHTEVVFIADFPGLHLENFVSEDLGNTSIQLLQGEVTVELVAEQKNQTLREGEKMQLPAGEYHKVYTVSSSPSCYMYIYVNTTEVALEQDLAYLQELKEKVENGSETGPLPPELQPLLEGEVKGGPEPTPLVQTFLRRQRKLQEIERRRNSPLHERFLRFVLRKLYVFRRSFLMTRISLRNLLFGRPSLEQLAQEVTYANLRPFEPVDESSASNTDSSDPHPSEPDSEHVHSEL

What was measured:
[1] = biological target: T1, Vitamin K-dependent gamma-carboxylase (Rattus norvegicus); assay: Substrate activity was determined for the rat liver microsomal vitamin K dependent carboxylase by dpm incorporation at 0.125 mM
Summary of the method: (§1)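 Rat liver microsomal carboxylase with the peptide as substrate. Incubations ran 60 min at 17 °C in duplicate and were averaged. Read-out was dpm incorporated, with the no-vitamin K blank subtracted. The enzyme requires oxygen, reduced vitamin K and carbon dioxide.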

[2] = biological target: T1, Vitamin K-dependent gamma-carboxylase (Rattus norvegicus); assay: Substrate activity was determined for the rat liver microsomal vitamin K dependent carboxylase by dpm incorporation at 0.0625 mM; summary of the method: as §1
[3] = biological target: T1, Vitamin K-dependent gamma-carboxylase (Rattus norvegicus); assay: Substrate activity was determined for the rat liver microsomal vitamin K dependent carboxylase by dpm incorporation at 0.25 mM; summary of the method: as §1
[4] = biological target: T1, Vitamin K-dependent gamma-carboxylase (Rattus norvegicus); assay: Evaluated as substrate for the rat liver microsomal vitamin K dependent carboxylase by dpm incorporation at 0.25 mM; summary of the method: as §1
[5] = biological target: T1, Vitamin K-dependent gamma-carboxylase (Rattus norvegicus); assay: Evaluated as substrate for the rat liver microsomal vitamin K dependent carboxylase by dpm incorporation at 0.125 mM; summary of the method: as §1
[6] = biological target: T1, Vitamin K-dependent gamma-carboxylase (Rattus norvegicus); assay: Evaluated as substrate for the rat liver microsomal vitamin K dependent carboxylase by dpm incorporation at 0.0625 mM; summary of the method: as §1
[7] = substrate: CC(C)C[C@H]1NC(=O)[C@H](N)CSSC[C@@H](C(=O)O)NC(=O)[C@@H]2CCCN2C(=O)[C@@H](CCC(=O)O)NC(=O)[C@H](CCC(=O)O)NC1=O; assay: Binding affinity was evaluated for the compound against Vitamin K dependent carboxylase

Row | Molecule | Activity [1] | Activity [2] | Activity [3] | Activity [4] | Activity [5] | Activity [6] | Km [7] [µM]
1 | CC(C)C[C@H](NC(=O)[C@@H](N)CC(N)=O)C(=O)N[C@@H](CCC(=O)O)C(=O)N[C@@H](CCCN=C(N)N)C(=O)N[C@@H](CCC(=O)O)C(=O)N[C@@H]1CSSC[C@@H](C(=O)N[C@@H](CO)C(=O)N[C@@H](CCCN=C(N)N)C(=O)N[C@@H](CCC(=O)O)C(=O)N[C@@H](CCC(=O)O)C(=O)N[C@@H](C)C(=O)N[C@@H](Cc2ccccc2)C(=O)O)NC(=O)[C@@H]2CCCN2C(=O)[C@@H](CCC(=O)O)NC(=O)[C@H](CCC(=O)O)NC(=O)[C@@H](CC(C)C)NC1=O | 480 | 240 | 810 | – | – | – | –
2 | COC(=O)[C@H](CC(C)C)NC(=O)[C@H](CCC(=O)O)NC(=O)[C@H](CCC(=O)O)NC(=O)OC(C)(C)C (Boc-Glu-Glu-Leu-OMe) | – | – | – | 11400 | 5770 | 3020 | –
3 | CC(=O)NCSC[C@H](NC(=O)[C@H](CCC(=O)O)NC(=O)[C@H](CCCN=C(N)N)NC(=O)[C@H](CCC(=O)O)NC(=O)[C@H](CC(C)C)NC(=O)[C@@H](N)CC(N)=O)C(=O)N[C@@H](CC(C)C)C(=O)N[C@@H](CCC(=O)O)C(=O)N[C@@H](CCC(=O)O)C(=O)N1CCC[C@H]1C(=O)N[C@@H](CSCNC(C)=O)C(=O)N[C@@H](CO)C(=O)N[C@@H](CCCN=C(N)N)C(=O)N[C@@H](CCC(=O)O)C(=O)N[C@@H](CCC(=O)O)C(=O)N[C@@H](C)C(=O)N[C@@H](Cc1ccccc1)C(=O)O (H-NLEREC(Acm)LEEPC(Acm)SREEAF-OH) | 920 | 480 | 2380 | – | – | – | –
4 | B1 | – | – | – | – | – | – | 3000

Reference: ChEMBL document CHEMBL1123864, “Synthetic bovine prothrombin precursor 13-29 for studies of vitamin K dependent carboxylase” (J Med Chem, 1987)
